Compound activity (PubChem BioAssay)
This is a sample that favours compounds with a hit; in the whole collection about 6.6% have one here.
H69AR growth 86K: blocks growth of human H69AR lung tumor cells. viability, % at 10 µM. H69AR lung tumor viability, ATP luminescence, 72 h; hits give low values. 6% of 85,000 active;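 active means viability at or below 40%; inactive means viability above 40%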;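 further: multidrug resistant small cell line overexpressing MRP-1 efflux transporter; 100% = mean luminescence of untreated control wells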
Jurkat viability: cytotoxic compounds reducing Jurkat cell viability. 1.2% of 56,000 active. Jurkat E6.1 viability, ATP luminescence, 48 h. AID 463. inhibition, % at 4 µM;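 active means inhibition above the mean inhibition of all tested compounds plus 3 SD, cut at about 28% in these data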
HUVEC prolif 384: blocks proliferation of human endothelial cells. HUVEC proliferation, CellTiter-Glo luminescence, 72 h; hits give low values. viability, % at 10 µM (by protocol). 1.1% of 86,000 active;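 active means viability at or below 30%; inactive means viability above 30%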;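 further: 100% = median luminescence of DMSO-only cell control wells on each plate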
Fibroblast inh: blocks proliferation of human lung fibroblasts | LL 47 human lung fibroblast viability, ATP luminescence; hits give low values | viability, % at 10 µM | 1.1% of 85,000 active;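 active means viability at or below 50% in the single dose screen; inactive means viability above 50%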;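 further: compound exposure lasted 72 h before the ATP readout; 100% = median luminescence of untreated cell-only wells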
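test system = LL 47 human lung fibroblasts | amount = 1,150 fibroblasts seeded per well | medium = 15% FBS in IMEM | times = overnight cell rest, 72 h compound treatment at 37 °C | measured by = CellTiter-Glo luminescence measuring cellular ATP | read-out = viability percentage against median untreated-cell control | benchmarks = cell-only wells, no compound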
* = called active by the depositor; . = no result shown.

SMILES	H69AR growth 86K	Jurkat viability	HUVEC prolif 384	Fibroblast inh
CCOC(=O)c1cccc(NC(=O)c2cccnc2)c1	31*	1	102	.
CCCCC(=O)Nc1ccc(C(=O)N2CCC(C(=O)OCC)CC2)cc1	81	.	85	94
O=C(COC(=O)C1COc2ccccc2O1)Nc1ccc2c(c1)CCC2 (centres undefined)	100	-5	101	104
O=C1OC(c2ccc(Cl)cc2)/C(=C(/O)c2ccccc2)C1=O (centres undefined)	97	.	114	110
Nc1ccc2nc(-c3ccc(N)c(Cl)c3)[nH]c2c1	50	.	86	105
COc1cccc(CN(Cc2cccnc2)S(=O)(=O)c2ccc(-n3cnnn3)c(C)c2)c1OC	65	-4	82	97
COc1ccc(-c2cc(=O)oc3cc(OCc4nn[nH]n4)ccc23)cc1	93	0	90	101
CCCOc1c(OC)cccc1C1CC(=O)Nc2cc3c(cc21)OCCO3 (centres undefined)	15*	7	60	91
Cc1cc(=O)n2c3c(sc2n1)C(=O)N(Cc1ccccc1)C3=O	1.1*	2	74	67
CCOC(=O)C1=C(Cc2ccc(OC)cc2)C(=O)c2ccccc2C1=O	1.8*	.	70	94
Cc1nn2c(-c3ccncc3)nnc2c2ccccc12	.	8	.	.
O=C(c1ccc2c(c1)N(Cc1ccccc1)C(=O)c1ccccc1S2)N1CCCC1	29*	.	102	96
C=CCN(CC=C)S(=O)(=O)c1ccc2nsnc2c1	95	6	92	92
Cn1c(-c2cc(Br)ccc2O)n[nH]c1=S	100	-5	88	93
Cc1cccc(N2CCN(C(=O)c3ccc(Cl)c(S(=O)(=O)NCc4ccco4)c3)CC2)c1C	21*	84*	55	68
CCOC(=O)CS(=O)(=O)c1nc(-c2ccccc2)cc(C(F)(F)F)n1	1.6*	55*	12*	3.8*
CC(C)CNC(=S)NNC(=O)c1ccco1	50	.	95	92
CCOCC(=O)Nc1cccc(C(=O)OCC)c1	21*	-4	97	105
O=C(Nc1ccc(Cl)c(Cl)c1)C1=Cc2ccccc2OC1	16*	.	35	92
O=C(CSc1nnc(-c2ccccc2)n1Cc1ccccc1)N1CCOCC1	80	4	98	88
CC(C)(C)c1ccc(C2(C)NC(=O)N(CC(=O)c3ccc[nH]3)C2=O)cc1 (centres undefined)	27*	.	87	90
Cn1cccc1-c1nc2ccc(NC(=O)c3cccs3)cc2[nH]1	65	8	111	97
COc1ccc(OC)c2sc(NC(=O)CCS(=O)(=O)c3ccccc3)nc12	2.4*	-6	66	36*
CCOC(=O)c1c(CNCCN(CC)CC)n(C)c2cc(Br)c(OC)cc12	33*	.	45	84
COc1cc(OC)c(C2=NOC(C(=O)NCc3ccc4c(c3)OCO4)C2)cc1Cl (centres undefined)	22*	10	60	92
SMILES	H69AR growth 86K	Jurkat viability	HUVEC prolif 384	Fibroblast inh
Cn1cccc1C(C(=O)NC1CCCCC1)N(C(=O)Cc1cccs1)c1ccc2c(c1)OCO2 (centres undefined)	28*	3	85	81
N#CC1=C2SCC(O)(c3ccccc3)N2C(=O)CC1c1cccs1 (centres undefined)	.	79*	.	.
Cc1ccc(NC(=O)Cc2nc(CSc3nnc(-c4ccc5c(c4)OCO5)o3)cs2)cc1	83	5	82	95
Cc1sc2nc(CSc3nc4ccccc4c(=O)n3CCCN3CCOCC3)[nH]c(=O)c2c1C	9.8*	2	60	86
CN(C)c1ccc(C(=O)c2ccc(N(C)C)c3ccccc23)cc1	36*	.	43	44*
COc1cc2nc(C3CC3)n(NC(=O)c3ccc(Cl)cc3)c(=O)c2cc1OC	24*	11	68	91
CCN(CC)S(=O)(=O)c1cccc(C(=O)OCc2cc(=O)n3nc(C)sc3n2)c1	97	-3	106	102
Cn1cnc2c(sc3nc(N4CCOCC4)c4c(c32)CC(C)(C)OC4)c1=O	60	-1	90	90
O=C/C(=C\Nc1ccc(Cl)cn1)c1nc2cc(Cl)ccc2o1	38*	.	35	89
COC(=O)[C@H](Cc1ccccc1)NC(=O)Nc1ccc(C)cc1	82	.	97	93
COc1cccc(C2=CC(c3cccc(OC)c3OC(F)F)n3nnnc3N2)c1 (centres undefined)	.	7	.	.
Cc1ccc(S(=O)(=O)NNc2nc3ccccc3nc2C(F)(F)F)cc1	102	.	96	97
COCCOC(=O)c1c(C)oc2ccc(OC(=O)c3c(OC)cccc3OC)cc12	.	9	75	106
O=C(c1ccc(Cn2cc(Cl)cn2)cc1)N1CCN(c2ccccc2)CC1	69	.	99	100
O=C(CSc1nnc(-c2ccccn2)n1Cc1ccccc1)Nc1ccc2c(c1)OCO2	14*	10	54	99
CCN(C(=O)c1ccc(C(C)(C)C)cc1)c1nnc(Cn2nnc3ccccc32)s1	65	101*	46	88
Cc1ccc(CN=Cc2[nH]c3ccc(Br)c(Cl)c3c2O)cc1	33*	.	64	103
CC[n+]1c(P(=O)([O-])c2ccccc2)[nH]c2ccccc21	101	.	103	98
C[C@@H](NC(=O)c1coc(=O)c(Br)c1)c1ccccc1	3.7*	.	83	54
